Experiment [1] concerns the target T1, Nitric oxide synthase 1 (Homo sapiens, UniProt P29475). The experiment is described as follows: Inhibition of recombinant nNOS (unknown origin) assessed as conversion of L-[3H]-arginine to L-[3H]-citrulline at 1 mM after 30 mins. Put shortly:
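Recombinant nNOS (21.05 nmol/min/mg) in 25 mM Tris-HCl pH 7.6 with DTT, H4-biopterin, FAD, inosine, BSA, CaCl2, L-arginine and 50 nM L-[3H]-arginine. Compound at 1 mM; 37 °C, 30 min. Stopped with cold HEPES/EGTA/L-citrulline pH 5.5, Dowex-50W (Na+) separation, [3H]-citrulline by scintillation. NADPH-omitted blank subtracted. Mean of three experiments in triplicate.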

Experiment [2] has as its target Nitric oxide synthase, inducible (Homo sapiens) (UniProt P35228). The experiment is described as follows: Inhibition of recombinant iNOS (unknown origin) assessed as conversion of L-[3H]-arginine to L-[3H]-citrulline at 1 mM after 30 mins. Put shortly: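 Recombinant iNOS was tested with each compound at 1 mM. Activity is expressed relative to control and reported as % inhibition. Each value is the mean of three experiments, each run in triplicate.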

Experiment [3] addresses T1, Nitric oxide synthase 1. Briefly: Inhibition of recombinant nNOS (unknown origin) assessed as conversion of L-[3H]-arginine to L-[3H]-citrulline after 30 mins. Put shortly:
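Bredt–Snyder radiometric citrulline assay using recombinant nNOS in 25 mM Tris-HCl pH 7.6 with DTT, H4-biopterin, FAD, inosine, BSA, 0.1 mM CaCl2, L-arginine and 50 nM L-[3H]-arginine. Incubated at 37 °C for 30 min, then Dowex-50W separation and scintillation counting. Blank without NADPH subtracted. IC50 given in mM.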

The structures appear in SMILES notation.

Sequence of Nitric oxide synthase, inducible (Homo sapiens) (P35228 whole entry): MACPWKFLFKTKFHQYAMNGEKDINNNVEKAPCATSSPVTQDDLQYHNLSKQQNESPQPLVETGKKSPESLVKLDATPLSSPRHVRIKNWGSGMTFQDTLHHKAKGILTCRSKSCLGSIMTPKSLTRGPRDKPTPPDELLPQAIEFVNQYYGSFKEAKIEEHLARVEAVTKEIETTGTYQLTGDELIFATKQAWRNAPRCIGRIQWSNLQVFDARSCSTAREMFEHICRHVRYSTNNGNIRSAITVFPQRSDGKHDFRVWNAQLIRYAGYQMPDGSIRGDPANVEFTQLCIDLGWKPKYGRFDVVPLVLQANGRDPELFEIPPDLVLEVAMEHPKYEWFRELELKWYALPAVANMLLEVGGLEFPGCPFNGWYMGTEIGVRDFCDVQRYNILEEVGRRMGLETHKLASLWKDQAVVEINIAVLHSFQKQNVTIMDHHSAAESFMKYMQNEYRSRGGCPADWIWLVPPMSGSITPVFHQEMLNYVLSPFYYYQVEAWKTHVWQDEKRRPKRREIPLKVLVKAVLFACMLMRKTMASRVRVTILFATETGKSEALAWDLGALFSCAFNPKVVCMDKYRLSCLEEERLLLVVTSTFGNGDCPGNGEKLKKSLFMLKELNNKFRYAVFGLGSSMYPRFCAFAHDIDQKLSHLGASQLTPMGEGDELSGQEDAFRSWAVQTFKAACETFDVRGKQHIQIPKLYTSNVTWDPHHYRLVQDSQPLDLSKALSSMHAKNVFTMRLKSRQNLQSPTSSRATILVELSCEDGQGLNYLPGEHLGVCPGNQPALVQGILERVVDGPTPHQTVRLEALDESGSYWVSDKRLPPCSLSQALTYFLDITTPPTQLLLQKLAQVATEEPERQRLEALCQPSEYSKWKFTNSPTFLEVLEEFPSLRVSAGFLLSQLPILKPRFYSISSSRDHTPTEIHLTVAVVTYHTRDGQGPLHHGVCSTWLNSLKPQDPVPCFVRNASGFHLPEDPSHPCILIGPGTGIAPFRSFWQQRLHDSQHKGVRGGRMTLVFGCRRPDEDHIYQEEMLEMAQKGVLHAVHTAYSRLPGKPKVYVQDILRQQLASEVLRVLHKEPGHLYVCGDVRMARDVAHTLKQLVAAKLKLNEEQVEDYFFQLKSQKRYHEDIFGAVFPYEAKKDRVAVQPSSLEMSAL
T1 sequence (P29475 whole entry): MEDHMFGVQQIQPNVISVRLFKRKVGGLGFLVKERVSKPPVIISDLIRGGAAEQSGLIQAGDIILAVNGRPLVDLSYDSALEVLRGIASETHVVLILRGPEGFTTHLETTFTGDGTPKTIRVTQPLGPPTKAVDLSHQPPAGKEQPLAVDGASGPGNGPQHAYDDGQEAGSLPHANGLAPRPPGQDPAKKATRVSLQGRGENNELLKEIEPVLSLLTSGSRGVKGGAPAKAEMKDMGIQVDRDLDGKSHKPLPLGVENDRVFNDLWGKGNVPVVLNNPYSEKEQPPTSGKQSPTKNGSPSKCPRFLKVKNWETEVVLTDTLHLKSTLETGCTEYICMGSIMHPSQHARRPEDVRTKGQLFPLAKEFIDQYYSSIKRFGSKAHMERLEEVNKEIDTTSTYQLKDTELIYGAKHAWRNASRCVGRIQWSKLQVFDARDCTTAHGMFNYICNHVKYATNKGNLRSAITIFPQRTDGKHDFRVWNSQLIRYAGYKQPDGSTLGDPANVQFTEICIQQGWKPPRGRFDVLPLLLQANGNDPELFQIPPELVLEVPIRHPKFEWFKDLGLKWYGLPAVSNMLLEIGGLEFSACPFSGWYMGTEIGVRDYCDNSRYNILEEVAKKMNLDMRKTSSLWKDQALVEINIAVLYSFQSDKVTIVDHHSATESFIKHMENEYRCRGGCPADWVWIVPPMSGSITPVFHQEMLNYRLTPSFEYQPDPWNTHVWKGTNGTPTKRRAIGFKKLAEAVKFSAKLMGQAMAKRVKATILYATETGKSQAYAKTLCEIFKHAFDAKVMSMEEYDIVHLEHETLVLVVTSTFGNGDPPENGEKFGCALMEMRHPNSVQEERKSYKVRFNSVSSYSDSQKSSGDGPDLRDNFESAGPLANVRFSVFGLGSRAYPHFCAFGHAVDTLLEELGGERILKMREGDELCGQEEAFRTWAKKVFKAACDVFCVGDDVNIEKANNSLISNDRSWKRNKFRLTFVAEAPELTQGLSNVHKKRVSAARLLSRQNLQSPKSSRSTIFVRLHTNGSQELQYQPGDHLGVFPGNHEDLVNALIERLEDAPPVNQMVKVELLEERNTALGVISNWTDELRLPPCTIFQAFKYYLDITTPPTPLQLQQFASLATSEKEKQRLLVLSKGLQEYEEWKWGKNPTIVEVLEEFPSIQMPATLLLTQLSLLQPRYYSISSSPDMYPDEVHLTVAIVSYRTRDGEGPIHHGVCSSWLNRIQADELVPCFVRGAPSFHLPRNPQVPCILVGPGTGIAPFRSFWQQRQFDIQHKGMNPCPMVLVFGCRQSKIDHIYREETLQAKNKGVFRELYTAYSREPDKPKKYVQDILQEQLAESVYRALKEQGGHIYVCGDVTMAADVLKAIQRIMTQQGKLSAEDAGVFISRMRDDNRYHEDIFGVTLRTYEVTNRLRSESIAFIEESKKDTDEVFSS

As to `COc1cc(N)c(C2=NN(C(=O)C3CC3)CC2)cc1OC`, the inhibition on Nitric oxide synthase 1 [1] came to 19.6%; in experiment [2] it was 25.2%.

Turning to `Nc1ccccc1C1=NN(C(=O)C2CC2)CC1`, the inhibition on Nitric oxide synthase 1 [1] came out at 38.8%; in experiment [2], 14.8%.

Consider `Nc1ccccc1C1=NN(C(=O)Cc2ccccc2)CC1`, for which the inhibition on Nitric oxide synthase 1 [1] stood at 2.68%; in experiment [2], 2.31%.

For `COc1ccc(N)c(C2=NN(C(=O)c3ccccc3)CC2)c1`, the inhibition came out at 58.9% on Nitric oxide synthase 1 [1] and 12.2% in experiment [2].

In the case of `Nc1cc(Cl)c(Cl)cc1C1=NN(C(=O)C2CC2)CC1`, the figures for the inhibition (on Nitric oxide synthase 1 [1]; in experiment [2]) were 50.5% and 15.5%, respectively.

Regarding `CCC(=O)N1CCC(c2cc(Cl)ccc2N)=N1`, the values for the inhibition (at Nitric oxide synthase 1 [1]; in experiment [2]) were 46.1% and 13.7%, respectively.

For `COc1cc(N)c(C2=NN(C(=O)c3ccccc3)CC2)cc1OC`, the figures for the inhibition (on Nitric oxide synthase 1 [1]; in experiment [2]) were 25.1% and 28.9%, respectively.

As for `Nc1ccccc1C1=NN(C(=O)CCc2ccccc2)CC1`, the results for the inhibition (at Nitric oxide synthase 1 [1]; in experiment [2]) were 7.36% and 5.64%, respectively.

For `COc1ccc(N)c(C2=NN(C(=O)C3CCCCC3)CC2)c1`, the inhibition is 62.2% at Nitric oxide synthase 1 [1] and 13.2% in experiment [2].

For `COc1ccc(N)c(C2=NN(C(=O)C3CCCC3)CC2)c1`, the inhibition was found to be 49.9% on Nitric oxide synthase 1 [1] and 1.85% in experiment [2].

With `Nc1ccc(Cl)cc1C1=NN(C(=O)c2ccccc2)CC1`, the inhibition on Nitric oxide synthase 1 [1] is 61.1%; in experiment [2], 17%.

For `CCCC(=O)N1CCC(c2cc(OC)ccc2N)=N1`, the values for the inhibition (on Nitric oxide synthase 1 [1]; in experiment [2]) were 34.7% and 13.1%, respectively.

With `CCC(=O)N1CCC(c2cc(OC)ccc2N)=N1`, the inhibition at Nitric oxide synthase 1 [1] was 53.3%; in experiment [2], 20.4%.

`COc1ccc(N)c(C2=NN(C(=O)Cc3ccccc3)CC2)c1`: the inhibition was determined as 0.03% at Nitric oxide synthase 1 [1] and 15% in experiment [2].

Turning to `COc1ccc(N)c(C2=NN(C(=O)CCc3ccccc3)CC2)c1`, the inhibition on Nitric oxide synthase 1 [1] was 25.9%; in experiment [2] it was 21.2%.

In the case of `COc1ccc(N)c(C2=NN(C(C)=O)CC2)c1`, the inhibition at Nitric oxide synthase 1 [1] was found to be 38%; in experiment [2], 20.4%.

`Nc1ccc(Cl)cc1C1=NN(C(=O)C2CC2)CC1`: the inhibition on Nitric oxide synthase 1 [1] was found to be 70.2%; in experiment [2] it was 18.9%.

On to `COc1cc(N)c(C2=NN(C(=O)c3ccccc3)CC2)c(OC)c1OC`, for which the IC50 at Nitric oxide synthase 1 [3] was determined as 530 µM. The inhibition on Nitric oxide synthase 1 [1] came to 62.9%; in experiment [2] it was 8.14%.

For the compound `CCCCC(=O)N1CCC(c2cc(OC)ccc2N)=N1`, the inhibition is 49.8% on Nitric oxide synthase 1 [1] and 0.18% in experiment [2].

Consider `Nc1ccc(Cl)cc1C1=NN(C(=O)Cc2ccccc2)CC1`, for which the inhibition was 18.2% at Nitric oxide synthase 1 [1] and 34.6% in experiment [2].

Regarding `Nc1ccc(Cl)cc1C1=NN(C(=O)CCc2ccccc2)CC1`, the inhibition was 32.4% on Nitric oxide synthase 1 [1] and 31.4% in experiment [2].

In the case of `CCCC(=O)N1CCC(c2ccccc2N)=N1`, the inhibition at Nitric oxide synthase 1 [1] turned out to be 52.4%.

Take `Nc1cc(Cl)c(Cl)cc1C1=NN(C(=O)Cc2ccccc2)CC1`: the inhibition was 21.6% on Nitric oxide synthase 1 [1] and 49.2% in experiment [2].

Turning to `COc1cc(N)c(C2=NN(C(=O)Cc3ccccc3)CC2)c(OC)c1OC`, the inhibition at Nitric oxide synthase 1 [1] amounted to 48.4%; in experiment [2] it was 23.4%.

Turning to `Nc1cc(Cl)c(Cl)cc1C1=NN(C(=O)c2ccccc2)CC1`, the inhibition stood at 0.62% on Nitric oxide synthase 1 [1] and 36.1% in experiment [2].

Take `COc1cc(N)c(C2=NN(C(=O)C3CC3)CC2)c(OC)c1OC`: the inhibition on Nitric oxide synthase 1 [1] worked out at 0.05%; in experiment [2] it was 30.1%.

Turning to `CC(=O)N1CCC(c2ccccc2N)=N1`, the inhibition at Nitric oxide synthase 1 [1] is 33.7%; in experiment [2], 7.73%.

As for `Nc1ccccc1C1=NN(C(=O)c2ccccc2)CC1`, the inhibition at Nitric oxide synthase 1 [1] stood at 57%; in experiment [2], 8.7%.

For `CCCC(=O)N1CCC(c2cc(Cl)ccc2N)=N1`, the inhibition at Nitric oxide synthase 1 [1] stood at 34.4%; in experiment [2] it was 0.29%.

As to `CCC(=O)N1CCC(c2ccccc2N)=N1`, the inhibition at Nitric oxide synthase 1 [1] was found to be 36.5%; in experiment [2], 6.88%.

Turning to `Nc1cc(Cl)c(Cl)cc1C1=NN(C(=O)CCc2ccccc2)CC1`, the inhibition on Nitric oxide synthase 1 [1] turned out to be 2.97%; in experiment [2], 50.2%.

As to `COc1cc(N)c(C2=NN(C(=O)Cc3ccccc3)CC2)cc1OC`, the figures for the inhibition (at Nitric oxide synthase 1 [1]; in experiment [2]) were 35.1% and 21%, respectively.

With `COc1cc(N)c(C2=NN(C(=O)CCc3ccccc3)CC2)cc1OC`, at Nitric oxide synthase 1 [3], the IC50 is 880 µM. The inhibition at Nitric oxide synthase 1 [1] turned out to be 55.3%; in experiment [2], 23.7%.

For the compound `COc1ccc(N)c(C2=NN(C(=O)C3CC3)CC2)c1`, the results for the inhibition (at Nitric oxide synthase 1 [1]; in experiment [2]) were 62.2% and 19.9%, respectively.

With `COc1ccc(N)c(C2=NN(C(=O)C3CCC3)CC2)c1`, the inhibition came to 38.3% on Nitric oxide synthase 1 [1] and 1.91% in experiment [2].

In the case of `COc1cc(N)c(C2=NN(C(=O)CCc3ccccc3)CC2)c(OC)c1OC`, at Nitric oxide synthase 1 [3], the IC50 turned out to be 400 µM. Besides, the inhibition at Nitric oxide synthase 1 [1] came to 82.5%; in experiment [2] it was 18.3%.

As for `CC(=O)N1CCC(c2cc(Cl)ccc2N)=N1`, the inhibition on Nitric oxide synthase 1 [1] was determined as 47.6%; in experiment [2], 1.03%.

The record behind these values is ChEMBL document CHEMBL2396629, “Synthesis and biological evaluation of 4,5-dihydro-1H-pyrazole derivatives as potential nNOS/iNOS selective inhibitors. Part 2: Influence of diverse substituents in both the phenyl moiety and the acyl group” (Bioorg Med Chem, 2013).
